Activity calls are given as the source filed them.
Assays:
DU-145 = assay: Cytotoxicity against human DU145 cells after 72 hrs by MTT assay; assay type: functional, cell-based; conditions: DU-145, 72 h
In short: (§1)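 HCT-116, HCT-15, HT-29, DU-145, PC-3 or HEK293/pcDNA3.1 cells in DMEM with 10% FBS were trypsinised and seeded at 5×10^3 cells/well. They received compound at 0.1–100 μM for 72 hr, then MTT (4 mg/mL) for 4 hr. Formazan was dissolved in DMSO and A570 read. IC50 by Bliss method from survival curves; ≥3 experiments, each in triplicate.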

[1] = Cytotoxicity against human HCT116 cells after 72 hrs by MTT assay; assay type: functional, cell-based; conditions: HCT-116, 72 h; in short: as §1
A2780 = assay: Cytotoxicity against human A2780 cells after 72 hrs by MTT assay; assay type: functional, cell-based; conditions: A2780, 72 h
In short: (§2)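 MTT assay over 0.1–100 μM with a 72 hr exposure, then 4 hr with MTT (4 mg/mL). Formazan dissolved in DMSO, A570 read. IC50 from survival curves (Bliss method); three independent experiments in triplicate; 100 μM taken as cut-off.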

[2] = Cytotoxicity against human S1 cells after 72 hrs by MTT assay; assay type: functional, cell-based; conditions: S1, 72 h
In short: (§3)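 Seeding was 6×10^3 cells/well (MDCK, NIH/3T3, MCF-7, MDA-MB-231, LS-180, LS-174, LoVo, S1) after trypsinisation, in DMEM with 10% FBS. Compound at 0.1–100 μM for 72 hr, then MTT (4 mg/mL) for 4 hr. Formazan dissolved in DMSO, absorbance at 570 nm. IC50 by Bliss method; means ± SD, ≥3 experiments in triplicate.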

MDA-MB-231 = assay: Cytotoxicity against human MDA-MB-231 cells after 72 hrs by MTT assay; assay type: functional, cell-based; conditions: MDA-MB-231, 72 h; in short: as §3
2008 = assay: Cytotoxicity against human 2008 cells after 72 hrs by MTT assay; assay type: functional, cell-based; conditions: Homo sapiens, 2008, 72 h; in short: as §2
HepG2 [3] = assay: Cytotoxicity against human HepG2 cells after 72 hrs by MTT assay; assay type: functional, cell-based; conditions: HepG2, 72 h; in short: as §2
MCF7 = assay: Cytotoxicity against human MCF7 cells after 72 hrs by MTT assay; assay type: functional, cell-based; conditions: MCF7, 72 h; in short: as §3
[4] = Cytotoxicity against human PC3 cells after 72 hrs by MTT assay; assay type: functional, cell-based; conditions: PC-3, 72 h; in short: as §1
[5] = Cytotoxicity against mouse NIH/3T3 cells after 72 hrs by MTT assay; assay type: cell-based; conditions: NIH3T3, 72 h; in short: as §3
MDCK = assay: Cytotoxicity against MDCK cells after 72 hrs by MTT assay; assay type: cell-based; conditions: Canis lupus familiaris; in short: as §3
HEK293 [6] = assay: Cytotoxicity against HEK293 cells expressing ABCG2 gene assessed as reduction in cell viability at 0.001 to 100 uM after 72 hrs by MTT assay; assay type: functional, cell-based; conditions: Homo sapiens
In short: (§4)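 HEK293 stably overexpressing ABCB1 or ABCG2 (R2), with empty-vector HEK293/pcDNA3.1 as the parental control, grown in DMEM with 10% FBS at 37 °C and 5% CO2. Cells were trypsinised and seeded at 5×10^3 cells/well, then exposed to serial concentrations for 72 hr. MTT (4 mg/mL) was added for 4 hr, formazan dissolved in DMSO, and A570 read. IC50 from survival curves (Bliss method), means ± SD of triplicates.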

HCT-116 [7] = assay: Induction of DNA fragmentation in human HCT116 cells at 2.5 uM after 6 hrs by ethidium bromide staining based agarose gel electrophoresis; assay type: functional, cell-based
In short: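 HCT-116 cells were cultured with or without 2.5 μM for 6 hr. Genomic DNA was extracted with a purification kit, resolved on 1% agarose gels at 40 V, stained with ethidium bromide and photographed, with untreated DNA loaded at 500 ng and 1 μg.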

[8] = Cytotoxicity against human LS174 cells after 72 hrs by MTT assay; assay type: functional, cell-based; conditions: LS174, 72 h; in short: as §3
HepG2 [9] = assay: Cytotoxicity against human HepG2 cells assessed as reduction in cell viability at 1 uM after 24 hrs by Celltiter-Glo luminescent cell viability assay; assay type: cell-based; conditions: hepg2, 24 h
In short: (§5)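 Viability of HepG2 cells was measured in parallel with the PXR reporter assay. Cells were transfected, plated at 10,000/well in phenol red-free DMEM with 5% charcoal/dextran-treated FBS, and treated 24 hr with 1 or 10 μM or DMSO. ATP was quantified by CellTiter-Glo luminescence. Means ± SD of triplicates, t-test versus DMSO.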

[10] = molecular target: T1, Nuclear receptor subfamily 1 group I member 2 (Homo sapiens, UniProt O75469); assay: Transactivation of human PXR expressed in human HepG2 cells co-expressing pGL3-CYP3A4-luciferase gene assessed as increase in CYP3A4 promoter activity at 10 uM after 24 hrs by luciferase reporter gene assay; conditions: hepg2, 24 h
T1 sequence (O75469 whole entry): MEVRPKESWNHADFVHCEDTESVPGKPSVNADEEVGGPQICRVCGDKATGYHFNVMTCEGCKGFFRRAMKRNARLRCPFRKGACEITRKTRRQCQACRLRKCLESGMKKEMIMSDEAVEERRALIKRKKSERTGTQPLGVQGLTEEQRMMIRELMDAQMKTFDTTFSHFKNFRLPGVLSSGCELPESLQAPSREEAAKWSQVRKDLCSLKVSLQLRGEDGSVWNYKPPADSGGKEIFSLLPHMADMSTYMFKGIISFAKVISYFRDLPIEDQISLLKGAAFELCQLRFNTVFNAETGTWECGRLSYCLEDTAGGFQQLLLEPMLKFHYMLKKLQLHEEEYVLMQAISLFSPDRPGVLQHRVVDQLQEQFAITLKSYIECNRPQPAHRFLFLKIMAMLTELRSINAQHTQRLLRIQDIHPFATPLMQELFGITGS

[11] = Cytotoxicity against human LS180 cells after 72 hrs by MTT assay; assay type: functional, cell-based; conditions: LS180, 72 h; in short: as §3
HEK293 [12] = assay: Cytotoxicity against HEK293 cells expressing pcDNA3.1 after 72 hrs by MTT assay; assay type: cell-based; conditions: Homo sapiens, HEK293, 72 h; in short: as §1
HCT-116 [13] = assay: Induction of mitochondrial membrane potential loss in human HCT116 cells after 4 hrs by mitotracker red and Alexa Fluor 488 annexin V staining based flow cytometry; assay type: functional, cell-based
In short: (§6)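 HCT-116 cells in 6-well plates, in complete medium, were exposed to 0, 1 or 10 μM for 4 hr. Harvested cells were stained with MitoTracker Red (4 μL of 10 μM working solution per mL) for 30 min at 37 °C, washed, then given Alexa Fluor 488 annexin V for 15 min in annexin-binding buffer. Flow cytometry emission at 530 and 585 nm; two independent experiments in triplicate.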

[14] = molecular target: T1, Nuclear receptor subfamily 1 group I member 2; assay: Transactivation of human PXR expressed in human HepG2 cells co-expressing pGL3-CYP3A4-luciferase gene assessed as increase in CYP3A4 promoter activity at 1 uM after 24 hrs by luciferase reporter gene assay; assay type: ADME, cell-based; conditions: hepg2, 24 h
In short: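 HepG2 cells were transiently cotransfected with pcDNA3-hPXR and pGL3-CYP3A4-luc; after 24 hr they were plated at 10,000/well in phenol red-free DMEM with 5% charcoal-stripped FBS. […] Activity expressed as fold over DMSO; three independent experiments.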

[15] = Cytotoxicity against human HCT15 cells after 72 hrs by MTT assay; assay type: functional, cell-based; conditions: HCT-15, 72 h; in short: as §1
HCT-116 [16] = assay: Induction of mitochondrial membrane potential loss in human HCT116 cells at 10 uM after 4 hrs by mitotracker red and Alexa Fluor 488 annexin V staining based flow cytometry; assay type: functional; in short: as §6
HEK293 [17] = assay: Cytotoxicity against HEK293 cells expressing ABCB1 gene assessed as reduction in cell viability at 0.001 to 100 uM after 72 hrs by MTT assay; assay type: functional, cell-based; conditions: Homo sapiens; in short: as §4
HCT-15 = assay: Induction of morphological changes in human HCT15 cells at 0.5 to 10 uM after 68 hrs by inverted microscopy; assay type: functional, cell-based
In short: (§7)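 HCT-116, HCT-15 and HEK293 cells were treated with 0, 0.5, 2 or 10 μM for 68 hr. Each treatment was in triplicate. Cells were photographed under an inverted microscope at 20X and representative images shown.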

[18] = Cytotoxicity against drug-resistant human S1-M1-80 cells expressing ABCG2 G482 mutant after 72 hrs by MTT assay relative to topotecan; assay type: functional
[19] = Cytotoxicity against drug-resistant human S1-M1-80 cells expressing ABCG2 G482 mutant after 72 hrs by MTT assay relative to SN-38; assay type: functional
HCT-116 [20] = assay: Induction of morphological changes in human HCT116 cells at 0.5 to 10 uM after 68 hrs by inverted microscopy; assay type: functional, cell-based; in short: as §7
HCT-116 [21] = assay: Induction of mitochondrial membrane potential loss in human HCT116 cells at 1 uM after 4 hrs by mitotracker red and Alexa Fluor 488 annexin V staining based flow cytometry; assay type: functional; in short: as §6
HT-29 = assay: Cytotoxicity against human HT-29 cells after 72 hrs by MTT assay; assay type: functional, cell-based; conditions: HT-29, 72 h; in short: as §1
HEK293 [22] = assay: Induction of morphological changes in HEK293 cells at 0.5 to 10 uM after 68 hrs by inverted microscopy; assay type: cell-based; conditions: human, hek293, 68 h; in short: as §7
LoVo = assay: Cytotoxicity against human LoVo cells after 72 hrs by MTT assay; assay type: functional, cell-based; in short: as §3
HepG2 [23] = assay: Cytotoxicity against human HepG2 cells assessed as reduction in cell viability at 10 uM after 24 hrs by Celltiter-Glo luminescent cell viability assay; assay type: cell-based; conditions: hepg2, 24 h; in short: as §5
Homo sapiens = species: Homo sapiens; assay: Cytotoxicity against drug-resistant human S1-M1-80 cells expressing ABCG2 G482 mutant after 72 hrs by MTT assay; assay type: functional, cell-based
In short: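 S1-M1-80 colon cells (G482 mutant ABCG2), maintained in medium with 80 μM mitoxantrone, tested by MTT alongside parental S1. 72 hr exposure, MTT 4 hr, DMSO solubilisation, A570. IC50 by Bliss method; SN-38 and topotecan run as comparators; means ± SD of triplicate determinations.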

Row | SMILES | IC50 (DU-145) | IC50 [1] | IC50 (A2780) | IC50 [2] | IC50 (MDA-MB-231) | IC50 2008 | IC50 (HepG2 [3]) | IC50 (MCF7) | IC50 [4] | IC50 [5] | IC50 (MDCK) | IC50 (HEK293 [12]) | other results
1 | Cc1cc(N(C)C)n2nc3nc4ccccc4cc3c2n1 | 28.6 µM | 53.6 µM | 49.9 µM | 58.3 µM | 44.8 µM | 47.9 µM | 67.9 µM | 79.6 µM | 88.8 µM |  |  |  | 
2 | Cc1cc(N2CCOCC2)n2nc3nc4ccccc4cc3c2n1 |  | 88.9 µM | > 100 µM | 67.4 µM | 88.2 µM | > 100 µM | > 100 µM | 98.4 µM | 78.3 µM | > 100 µM | > 100 µM |  | 
3 | Cc1cc(Cl)n2nc3nc4ccccc4cc3c2n1 | 1.2 µM | 0.6 µM | 11.6 µM | 0.8 µM |  | 17.4 µM | 9.7 µM | 7.4 µM | 0.9 µM | 23.6 µM | 19.7 µM | 7.8 µM | Activity (HEK293 [6]): Active; Activity (HCT-116 [7]): Active; IC50 [8]: 0.875 µM; Activity (HepG2 [9]): Non-toxic; Activity [10]: Not Active; IC50 [11]: 1.02 µM; Activity (HCT-116 [13]): Dose-dependent effect; Activity [14]: Not Active; IC50 [15]: 0.671 µM; Activity (HCT-116 [16]): 98.36%; Activity (HEK293 [17]): Active; Activity (HCT-15): Active; fold change (FC) [18]: 3; fold change (FC) [19]: 3; Activity (HCT-116 [20]): Active; Activity (HCT-116 [21]): 68.46%; IC50 (HT-29): 0.791 µM; Activity (HEK293 [22]): Toxic; IC50 (LoVo): 0.994 µM; Activity (HepG2 [23]): Toxic
4 | CCc1c2c(nc3ccc(O)cc13)-c1cc3c(c(=O)n1C2)COC(=O)[C@]3(O)CC |  |  |  |  |  |  |  |  |  |  |  |  | Activity (Homo sapiens): inactive
5 | Cc1cc(=O)n2nc3nc4ccccc4cc3c2[nH]1 |  |  | 74.3 µM | 63.6 µM |  | 88.6 µM | 89.5 µM |  | 46.5 µM | 98.4 µM | > 100 µM | 69.6 µM | 

— ChEMBL document CHEMBL3393007, “IND-2, a pyrimido[1″,2″:1,5]pyrazolo[3,4-b]quinoline derivative, circumvents multi-drug resistance and causes apoptosis in colon cancer cells” (Bioorg Med Chem, 2015)
